These results are taken from ChEMBL document CHEMBL1148268, “Macrocyclic piperazinones as potent dual inhibitors of farnesyltransferase and geranylgeranyltransferase-I” (Bioorg Med Chem Lett, 2004).

Values after ≈ are worked out from the molar mass of the structure shown. Bounds are passed on as bounds.

Broadly, the IC50 is the midpoint of a concentration-inhibition curve. One may read the EC50 as the concentration at which the effect is half-maximal. Low readings indicate an effect from little substance, high ones a need for much substance.

Test [1] concerns the target T1, Protein farnesyltransferase (Homo sapiens, UniProt P49354+P49356). As to the kind of experiment: Inhibition of human Farnesyltransferase -catalyzed incorporation of [3H]FPP into recombinant Ras-CVIM. It is filed as protein-complex assay. The essentials:
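Human FPTase with [3H]FPP and recombinant Ras-CVIM as the protein substrate. The IC50 is the concentration that halves [3H]farnesyl incorporation into Ras-CVIM.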

Test [2] deals with T2, Geranylgeranyl transferase type I (Homo sapiens, UniProt P49354+P53609). Briefly: Inhibition of human Geranylgeranyl transferase type I incorporation of [3H]GGPP into biotinylated peptide corresponding to the C-terminus of human Ki-Ras. The format is protein-complex assay. The essentials: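 Human GGPTase-I with [3H]GGPP and a biotinylated peptide matching the human Ki-Ras C-terminus. Enzyme and inhibitor are preincubated for 30 min with 5 mM ATP. The IC50 is the concentration that halves incorporation. A parallel run omits the preincubation.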

The target in test [3] is T1, Protein farnesyltransferase. As to the kind of experiment: Displacement of radiolabeled FTI from Farnesyltransferase in cultured Ha-ras transformed RAT1 cells. The format is cell-based.
Test [4] has as its target T2, Geranylgeranyl transferase type I. Briefly: Minimum inhibitory concentration required to inhibit Rap1a processing in PSN-1 cells. It is filed as functional, cell-based.
The subject of test [5] is PSN1. As to the kind of experiment: Ratio of effective concentration required for protein processing of Ki-Ras to that of HDJ2 in PSN-1 cells. The format is functional, Homo sapiens. Put shortly:
(§1)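 PSN-1 cells are treated with compound. Prenylation of HDJ2, Rap1a and Ki-Ras is scored by scanning immunoblots of whole-cell extracts, and EC50 is the dose giving half-maximal inhibition of prenylation. The ratio is Ki-Ras EC50 over HDJ2 EC50. In one arm a selective GGTI is added at 1 μM.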

For test [6], the system named is PSN1. As to the kind of experiment: Effective dose required for half-maximal inhibition of geranylgeranylated protein (Rap1a) in PSN-1 cells. It is filed as functional, cell-based. To be noted: Homo sapiens. The essentials:
as §1

The species named for test [7] is Homo sapiens. As to the kind of experiment: Slope between log (IC50) versus log [GGPP] in GGTase-I. The format is functional. Put shortly: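 GGPP competition in the human GGPTase-I [3H]GGPP/biotinylated Ki-Ras peptide assay. IC50s are measured at various GGPP concentrations with 5 mM ATP.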
Test [8] deals with PSN1. As to the kind of experiment: Effective dose required for half-maximal inhibition of prenylation in PSN-1 cells (Ki-Ras). The format is functional, cell-based. To be noted: Homo sapiens. Put shortly: as §1
Test [9] concerns PSN1. As to the kind of experiment: Effective dose required for half-maximal inhibition of farnesylated protein (HDJ2) in PSN-1 cells. It is filed as functional, cell-based. To be noted: Homo sapiens. Put shortly:
as §1

Turning to `N#Cc1ccc2cc1Oc1ccc(CC(O)CO)c(c1)CN1CCN(CC1=O)Cc1cncn1C2` (stereo not drawn), the results for the IC50 in test [1], in test [2] and in [3] were 6.8 nM, 1050 nM and 40 nM, respectively.

Turning to `COC(=O)c1ccc2cc1CN1CCN(CC1=O)Cc1cncn1Cc1ccc(C#N)c(c1)O2`, the IC50 in [1] is 24 nM; in test [2], 420 nM; in test [3], 20 nM. In test [4], this molecule registered an MIC of 3 µM (≈ 1.37 µg/mL).

With `N#Cc1ccc2cc1Oc1ccc(CC3CC3)c(c1)CN1CCN(CC1=O)Cc1cncn1C2`, the IC50 was determined as 0.66 nM in test [1], 238 nM in test [2] and 2.2 nM in test [3]. Also, in [4], the MIC came out at 10 µM (≈ 4.54 µg/mL).

Turning to `N#Cc1ccc2cc1Oc1ccc3cccc(c3c1)N1CCN(CC1=O)Cc1cncn1C2`, the Ratio in test [5] is reported as above 5000. Also, the figures for the half-inhibitory concentration (IC50) in test [2] and in [3] were 301 nM and 0.29 nM, respectively. For the same molecule, the EC50 was above 10000 nM in [6], above 10000 nM in test [8] and 2 nM in test [9]. The Slope in test [7] is reported as -0.44. This molecule also returned an MIC in [4] of 10 µM (≈ 4.35 µg/mL).

Take `N#Cc1ccc2cc1Oc1cccc(c1)CN1CCN(CC1=O)Cc1cncn1C2`: the IC50 in [1] was 2.2 nM; in test [2], 3780 nM; in test [3] it was 3.3 nM. This molecule gave a Slope in test [7] of 0.08. Further, the MIC in test [4] was found to be 30 µM (≈ 12 µg/mL).

Turning to `N#Cc1ccc2cc1Oc1ccc(C(=O)NC3C4CC5CC(C4)CC3C5)c(c1)CN1CCN(CC1=O)Cc1cncn1C2` (stereo not drawn), the concentration for half-maximal inhibition (IC50) in [1] came out at 20 nM; in [2], 43 nM; in test [3], 30 nM. Further, the Slope in test [7] is 0.28. This molecule also showed an MIC in [4] of 0.1 µM (≈ 0.0577 µg/mL).

For the molecule `CCCc1ccc2cc1CN1CCN(CC1=O)Cc1cncn1Cc1ccc(C#N)c(c1)O2`, the IC50 in test [1] turned out to be 0.31 nM; in test [2] it was 97 nM; in [3], 0.44 nM. The Slope in [7] is given as -0.12. In test [4], the MIC was determined as 1 µM (≈ 0.442 µg/mL).

In the case of `CC(C)(C)C#Cc1ccc2cc1CN1CCN(CC1=O)Cc1cncn1Cc1ccc(C#N)c(c1)O2`, the figures for the IC50 in test [1], in [2] and in test [3] were 38 nM, 55 nM and 10 nM, respectively. The Slope in test [7] is given as 0.32. The molecule also had an MIC in test [4] of 1 µM (≈ 0.48 µg/mL).

As for `N#Cc1ccc2cc1Oc1ccc(C#Cc3ccccc3)c(c1)CN1CCN(CC1=O)Cc1cncn1C2`, the IC50 in test [1] came out at 645 nM; in [2], 534 nM.

In the case of `N#Cc1ccc2cc1Oc1ccc(F)c(c1)CN1CCN(CC1=O)Cc1cncn1C2`, the concentration for half-maximal inhibition (IC50) in test [1] is below 1 nM; in [2], 2750 nM; in [3], 1 nM.

Regarding `Cc1ccc2cc1CN1CCN(CC1=O)Cc1cncn1Cc1ccc(C#N)c(c1)O2`, the half-inhibitory concentration (IC50) in test [2] came to 502 nM; in test [3], 0.33 nM.

As to `CC(C)(C)CCc1ccc2cc1CN1CCN(CC1=O)Cc1cncn1Cc1ccc(C#N)c(c1)O2`, the IC50 in test [1] was determined as 19 nM; in test [2], 2.1 nM; in test [3] it was 28 nM. Further, the Slope in [7] turned out to be 0.48. The molecule also came in with an MIC in test [4] of 0.1 µM (≈ 0.0484 µg/mL).

Turning to `N#Cc1ccc2cc1Oc1ccc(CCC3CCCCC3)c(c1)CN1CCN(CC1=O)Cc1cncn1C2`, the results for the IC50 in [1], in test [2] and in [3] were 1.6 nM, 1.7 nM and 5.7 nM, respectively. For the same molecule, the Ratio in test [5] is given as 89. Besides, the EC50 is 140 nM in test [6], 1060 nM in test [8] and 12 nM in [9]. In [7], this molecule yielded a Slope of -0.25. Also, the MIC in test [4] worked out at 0.03 µM (≈ 0.0153 µg/mL).

With `C#Cc1ccc2cc1CN1CCN(CC1=O)Cc1cncn1Cc1ccc(C#N)c(c1)O2`, the IC50 in test [1] was found to be 0.5 nM; in test [2], 212 nM; in test [3] it was 1.4 nM. Moreover, in test [4], the MIC was found to be 3 µM (≈ 1.27 µg/mL).

Take `CCc1ccc2cc1CN1CCN(CC1=O)Cc1cncn1Cc1ccc(C#N)c(c1)O2`: the IC50 was found to be 0.66 nM in [1], 124 nM in [2] and 1.2 nM in test [3]. For the same molecule, the Slope in test [7] is -0.16. In test [4], this molecule registered an MIC of 1 µM (≈ 0.428 µg/mL).

In the case of `N#Cc1ccc(Cn2cncc2CN2CCN(c3cccc(Cl)c3)C(=O)C2)cc1` [L-778123 FREE BASE], the results for the EC50 in [6], in test [8] and in test [9] were 6760 nM, 6300 nM and 92 nM, respectively. The molecule also returned a Slope in test [7] of 1.42.

In the case of `N#Cc1ccc2cc1Oc1ccc(C#CC3CCCCC3)c(c1)CN1CCN(CC1=O)Cc1cncn1C2`, the IC50 in test [1] worked out at 364 nM; in [2], 2.4 nM; in test [3], 170 nM. The same molecule returned a Slope in test [7] of 0.68. In [4], the MIC was determined as 0.3 µM (≈ 0.152 µg/mL).

For the molecule `N#Cc1ccc2cc1Oc1ccc(Br)c(c1)CN1CCN(CC1=O)Cc1cncn1C2`, the IC50 in test [1] is 0.45 nM; in test [2], 100 nM; in test [3] it was 1.1 nM. In test [4], this molecule showed an MIC of 10 µM (≈ 4.78 µg/mL).

As for `N#Cc1ccc2cc1Oc1ccc(Cl)c(c1)CN1CCN(CC1=O)Cc1cncn1C2`, the IC50 in test [1] was below 1 nM; in [2], 450 nM; in test [3] it was 0.3 nM.

For `C=CCc1ccc2cc1CN1CCN(CC1=O)Cc1cncn1Cc1ccc(C#N)c(c1)O2`, the IC50 in test [1] amounted to 0.1 nM; in test [2] it was 107 nM; in [3], 0.59 nM. This molecule returned an MIC in test [4] of 1 µM (≈ 0.44 µg/mL).

On to `CC1(C)OCC(Cc2ccc3cc2CN2CCN(CC2=O)Cc2cncn2Cc2ccc(C#N)c(c2)O3)O1` (stereo not drawn), for which the IC50 in [1] amounted to 0.5 nM; in test [2], 46 nM; in [3], 0.86 nM. The Ratio in [5] is recorded as 150. Besides, the EC50 in test [6] was 690 nM; in test [8] it was 1520 nM; in test [9], 10 nM. In [7], this molecule returned a Slope of 0.25. In test [4], this molecule showed an MIC below 0.3 µM.
